This is an account of results in ChEMBL document CHEMBL2434910, “Investigation of 3-aryl-pyrimido[5,4-e][1,2,4]triazine-5,7-diones as small molecule antagonists of β-catenin/TCF transcription” (Bioorg Med Chem Lett, 2013).

Molecules are shown by their SMILES. pIC50: −log10 of the molar value. Activity calls are given as the source filed them. The calls are words filed in the database; no cut-off is given here.

Series [1] has as its system IEC-6. The series can be described thus: Antagonist activity at Beta-catenin/TCF in rat IEC-6 cells assessed as inhibition of Wnt-3a-induced lgr5 expression up to 1.2 uM preincubated for 6 hrs followed by Wnt-3a induction measured after 12 hrs by qPCR analysis. The series is classed as cell-based. The essentials:
(§1)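 IEC-6 rat intestinal epithelial cells given compound at a range of concentrations for 6 h, then recombinant mouse Wnt-3a (50 ng/mL) added for 12 h. Target transcript quantified by qPCR with gene-specific primers, normalised to U6. The Wnt-3a-stimulated level with no compound is set to 100%. IC50 taken from concentration-response; mean ± SEM reported where available.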

Series [2] has as its system IEC-6. The series can be described thus: Antagonist activity at Beta-catenin/TCF in rat IEC-6 cells assessed as inhibition of Wnt-3a-induced axin2 expression up to 1.2 uM preincubated for 6 hrs followed by Wnt-3a induction measured after 12 hrs by qPCR analysis. The series is classed as cell-based. The procedure, abridged:
as §1

Series [3] concerns IEC-6. The series can be described thus: Antagonist activity at Beta-catenin/TCF in rat IEC-6 cells assessed as inhibition of Wnt-3a-induced axin2 expression up to 179 uM preincubated for 6 hrs followed by Wnt-3a induction measured after 12 hrs by qPCR analysis. In kind it is cell-based. The procedure, abridged: as §1
Series [4] is described as follows: Antagonist activity at Beta-catenin/TCF in rat IEC-6 cells assessed as inhibition of Wnt-3a-induced lgr5 expression preincubated for 6 hrs followed by Wnt-3a induction measured after 12 hrs by qPCR analysis. The series is classed as cell-based. The essentials: as §1
Series [5] is described as follows: Antagonist activity at Beta-catenin/TCF in rat IEC-6 cells assessed as inhibition of Wnt-3a-induced axin2 expression preincubated for 6 hrs followed by Wnt-3a induction measured after 12 hrs by qPCR analysis. In kind it is cell-based. The procedure, abridged: as §1
Series [6] has as its system DLD-1. The series can be described thus: Antiproliferative activity against human DLD1 cells assessed as inhibition of colony formation at 1 to 3 uM after 2 weeks by crystal violet staining-based assay. The series is classed as functional, cell-based. The essentials: (§2)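 Colony formation assay. DLD-1 (bi-allelic APC mutation) and RKO (no β-catenin dysregulation) colon cancer cells seeded in medium with 10% serum containing compound. Surviving colonies visualised and counted two weeks after plating. Two independent experiments per concentration, each in triplicate. Compound incubations carried out in the dark.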

Series [7] deals with SW480. The series can be described thus: Downregulation of axin2 protein level in human SW480 cells after 20 hrs by Western blotting analysis. In kind it is functional, cell-based.
The subject of series [8] is DLD-1. The series can be described thus: Downregulation of cyclin D1 protein level in human DLD1 cells at 3 to 10 uM after 20 hrs by Western blotting analysis. The series is classed as functional, cell-based. The essentials: (§3)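 DLD-1 colorectal cancer cells treated with compound for 20 h in the dark. β-Catenin (free and total pools) and cyclin D1 protein levels assessed by Western blot.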

The subject of series [9] is SW480. The series can be described thus: Downregulation of total beta-catenin protein level in human SW480 cells at 3 to 10 uM after 20 hrs by Western blotting analysis. In kind it is functional, cell-based.
The subject of series [10] is DLD-1. The series can be described thus: Downregulation of free beta-catenin protein level in human DLD1 cells at 3 to 10 uM after 20 hrs by Western blotting analysis. In kind it is functional, cell-based. The essentials:
as §3

The subject of series [11] is DLD-1. The series can be described thus: Downregulation of total beta-catenin protein level in human DLD1 cells at 3 to 10 uM after 20 hrs by Western blotting analysis. In kind it is functional, cell-based. The procedure, abridged:
as §3

In series [12] the test system is RKO. The series can be described thus: Antiproliferative activity against human RKO cells assessed as inhibition of colony formation at 1 to 3 uM after 2 weeks by crystal violet staining-based assay. In kind it is functional, cell-based. The essentials:
as §2

Series [13] is described as follows: Downregulation of free beta-catenin protein level in HEK293T cells at 1 to 10 uM after 3 hrs by Western blotting analysis in presence of GSK3-beta antagonist SB216763. The series is classed as functional, cell-based. Particulars: Homo sapiens, HEK-293T. The essentials: (§4)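 HEK293T cells treated with 5 μM SB216763 (GSK3β antagonist) together with various concentrations of compound, in the dark. Free and total β-catenin protein assessed by Western blot.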

The test system of series [14] is SW480. The series can be described thus: Downregulation of free beta-catenin protein level in human SW480 cells at 3 to 10 uM after 20 hrs by Western blotting analysis. The series is classed as functional, cell-based.
For series [15], the system named is HEK-293T. The series can be described thus: Effect on total beta-catenin protein level in HEK293T cells at 1 to 10 uM after 3 hrs by Western blotting analysis in presence of GSK3-beta antagonist SB216763. The series is classed as functional, cell-based. Particulars: Homo sapiens. The essentials: as §4
Series [16] can be described thus: Downregulation of free beta-catenin protein level in HEK293T cells after 3 hrs by Western blotting analysis in presence of GSK3-beta antagonist SB216763 and proteasome inhibitor MG-132. In kind it is functional, cell-based. Particulars: Homo sapiens; HEK-293T.
A short description of series [17]: Downregulation of free beta-catenin protein level in HEK293T cells after 3 hrs by Western blotting analysis in presence of dominant negative beta-TrCP. The series is classed as functional, cell-based. The conditions noted are these: Homo sapiens; HEK-293T.
The test system of series [18] is RKO. The series can be described thus: Antiproliferative activity against human RKO cells assessed as inhibition of colony formation at 0.3 to 0.5 uM after 2 weeks by crystal violet staining-based assay. The series is classed as functional, cell-based. The procedure, abridged: (§5)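 Cells seeded in medium with 10% serum containing the test compound, kept in the dark; surviving colonies counted two weeks after plating. Colony counts are from two independent experiments at each concentration, each run in triplicate.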

Series [19] concerns DLD-1. The series can be described thus: Antiproliferative activity against human DLD1 cells assessed as inhibition of colony formation at 0.3 to 0.5 uM after 2 weeks by crystal violet staining-based assay. In kind it is functional, cell-based. The procedure, abridged:
as §5

Series [20] can be described thus: Metabolic stability in mouse liver microsomes assessed as compound remaining at 1 uM after 30 mins by LC-MS analysis. The series is classed as ADME, Microsome. The conditions noted are these: read-out: Stability. The essentials:
(§6)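 Compound (1 μM) incubated at 37°C with mouse liver microsomes to assess metabolic stability.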

Series [21] has as its system Liver. The series can be described thus: Metabolic stability in mouse liver microsomes assessed as half life at 1 uM after 1 to 60 mins by LC-MS analysis. In kind it is ADME, Microsome. The essentials: as §6
In series [22] the test system is Liver. The series can be described thus: Metabolic stability in mouse liver microsomes assessed as compound remaining at 1 uM after 3 mins by LC-MS analysis. In kind it is ADME, Microsome. The conditions noted are these: 0.05 h. The essentials: as §6
Series [23] in a line: Metabolic stability in mouse liver microsomes assessed as compound remaining at 1 uM after 60 mins by LC-MS analysis. The series is classed as ADME, Microsome. Particulars: read-out: Stability. The essentials:
as §6

Series [24] is described as follows: Metabolic stability in mouse liver microsomes assessed as compound remaining at 1 uM after 10 mins by LC-MS analysis. In kind it is ADME, Microsome. Particulars: read-out: Stability. The procedure, abridged: as §6
Series [25] has as its system IEC-6. The series can be described thus: Antagonist activity at Beta-catenin/TCF in rat IEC-6 cells assessed as inhibition of Wnt-3a-induced lgr5 expression up to 69 uM preincubated for 6 hrs followed by Wnt-3a induction measured after 12 hrs by qPCR analysis. In kind it is cell-based. The procedure, abridged:
as §1

The test system of series [26] is IEC-6. The series can be described thus: Antagonist activity at Beta-catenin/TCF in rat IEC-6 cells assessed as inhibition of Wnt-3a-induced axin2 expression up to 69 uM preincubated for 6 hrs followed by Wnt-3a induction measured after 12 hrs by qPCR analysis. The series is classed as cell-based. The procedure, abridged:
as §1

Series [27] relates to IEC-6. The series can be described thus: Antagonist activity at Beta-catenin/TCF in rat IEC-6 cells assessed as inhibition of Wnt-3a-induced axin2 expression up to 0.7 uM preincubated for 6 hrs followed by Wnt-3a induction measured after 12 hrs by qPCR analysis. The series is classed as cell-based. The procedure, abridged: as §1
For series [28], the system named is IEC-6. The series can be described thus: Antagonist activity at Beta-catenin/TCF in rat IEC-6 cells assessed as inhibition of Wnt-3a-induced lgr5 expression up to 0.7 uM preincubated for 6 hrs followed by Wnt-3a induction measured after 12 hrs by qPCR analysis. In kind it is cell-based. The essentials: as §1

`COc1ccc(-c2nc3c(=O)n(C)c(=O)nc-3n(CCO)n2)cc1`: the inhibition entry in series [1] and in series [2] was “inactive” throughout.

Turning to `CCN(CC)CCOc1ccc(-c2nnc3c(n2)c(=O)n(C)c(=O)n3-c2ccccc2)cc1`, in [3], the inhibition result was “Active”. Besides, in series [4], the pIC50 was 3.78.

For `COc1c(C[C@@H](C)OC(=O)Oc2ccc(O)cc2)c2c3c(C[C@@H](C)OC(=O)c4ccccc4)c(OC)c(=O)c4c(O)cc(OC)c(c5c(OC)cc(O)c(c1=O)c52)c43` [CALPHOSTIN C], the negative-log IC50 (pIC50) in series [5] is 6.26; in series [4] it was 6.41.

For the molecule `COc1ccc(-c2nc3c(=O)n(C)c(=O)nc-3n(-c3ccccc3)n2)cc1`, the values for the pIC50 in series [5] and in [4] were 5.57 and 5.68, respectively.

Consider `Cn1nc(-c2ccc(Cl)cc2)nc2c(=O)n(C)c(=O)nc1-2`, for which the inhibition result in [6] and in series [12] was “Active” throughout. Moreover, the Activity result in [7] was “Dose-dependent effect”. Besides, the result in [8], in series [9], in series [10], in series [11], in series [13] and in series [14] was Active. Moreover, the result in series [17] was Active. The results for the pIC50 in series [5] and in series [4] were 5.75 and 5.82, respectively. Also, the result in series [15] and in series [16] was inactive.

Turning to `Cn1ncnc2c(=O)n(C)c(=O)nc1-2`, the inhibition entry in series [18] and in series [19] was “Active” in each case. The pIC50 in [5] was 6.48; in series [4], 6.54.

Consider `CCN(CC)CCOc1ccc(-c2nc3c(=O)n(C)c(=O)nc-3n(-c3ccccc3)n2)cc1`, for which, in series [20], the remaining at 0.5 h, 1 µM turned out to be 70.7%. Further, the t1/2 in series [21] was found to be 34.7 min. The figures for the pIC50 in series [5] and in series [4] were 6.52 and 6.59, respectively. Also, the Stability in series [22] was 110%. For the same molecule, in series [23], the remaining at 1 h, 1 µM was determined as 31.8%. For the same molecule, in [24], the remaining at 10 min, 1 µM is 92.2%.

Consider `Oc1nc(-c2ccc(C(F)(F)F)cc2)nc2c1CSCC2`, for which the pIC50 was 6.19 in series [5] and 5.54 in series [4].

As for `CCN(CC)CCOc1ccc(-c2nnc3c(n2)c(=O)n(C)c(=O)n3C)cc1`, the inhibition result in series [25] and in [26] was “inactive” throughout.

As to `COc1ccc(-c2nc3c(=O)n(C)c(=O)nc-3n(C)n2)cc1`, the result in series [8] and in [11] was Active. Further, the results for the pIC50 in series [5] and in series [4] were 5.57 and 5.82, respectively.

In the case of `CCN(CC)CCOc1ccc(-c2nc3c(=O)n(C)c(=O)nc-3n(C)n2)cc1`, the inhibition result in [27] and in series [28] was “inactive” throughout.
